Results collected from several papers.
Compare with care: the assays were run in different laboratories.
Target: RAC-alpha serine/threonine-protein kinase (AKT1, Homo sapiens, UniProt P31749)

Compound	test	conditions	quantity	result
Cc1nn(C)cc1-c1nc2c(N3CCN(Cc4ccc(Cl)cc4)CC3)c(Cl)cnc2[nH]1	binding, competition with immobilised ligand	1 µM	remaining binding	100%
C#Cc1n[nH]c2c(-c3cn([C@@H](C)c4ccccc4)c(=O)[nH]c3=O)cc(F)cc12	enzyme activity, inhibitor	0.1 µM	inhibition	1.4%
O=C(NCc1ncc(C(F)(F)F)cc1Cl)c1ccc2c(c1)C1(CCS(=O)(=O)CC1)[C@H](C1CC1)N2S(=O)(=O)c1ccc(F)cc1	cell-free assay, competition with immobilised ligand	1 µM	remaining binding	96%
C#Cc1n[nH]c2c(-c3cn(C(C)c4ccccn4)c(=O)[nH]c3=O)cc(F)cc12 (stereo not drawn)	enzyme activity, inhibitor	1 µM	inhibition	3.7%
Nc1ncc(-c2nc(N3CCOCC3)nc(N3CCOCC3)n2)c(C(F)F)n1	binding, competition with immobilised ligand	10 µM	remaining binding	94%
Cn1cc(-c2cc(F)cc(N3CCn4c(cc5c4CCCC5)C3=O)c2CO)cc(Nc2ccc(N3CCN(C4COC4)CC3)cn2)c1=O	enzyme activity, inhibitor	0.1 µM	inhibition	5%
COc1cc(Nc2ncc(F)c(Nc3ccc4c(n3)NC(=O)C(C)(C)O4)n2)cc(OC)c1OC	binding, competition with immobilised ligand	10 µM	inhibition	0%
Cn1cc(-c2cccc(N3CCc4c(sc5c4CC(C)(C)C5)C3=O)c2CO)cc(Nc2ccncn2)c1=O	enzyme activity, inhibitor	1 µM	inhibition	4%
CC(C)(C)c1cc(C=C(C#N)C#N)cc(Br)c1O	enzyme activity, inhibitor	0.5 µM	remaining activity	108%
Cn1cncc1[C@](O)(COc1ccc(C#N)cc1-c1ccc(OC(F)(F)F)cc1)c1ccc(C#N)cc1	cell-free assay, competition with immobilised ligand	1 µM	remaining binding	84%
O=c1[nH]c2ccccc2n1C1CCN(Cc2ccc(-c3[nH]c4cc5ncnc5cc4nc3-c3ccccc3)cc2)CC1	cell-free assay	0.5 µM	remaining signal	114%
COc1ncccc1-c1cnn2ccc(N3CCN(C(=O)OC(C)C)CC3)nc12	binding, competition with immobilised ligand	1 µM	remaining binding	100%
